Experiment [1] relates to Canis familiaris. Kind of experiment: Inhibitory activity when administered intravenously in histamine-stimulated gastric fistula dog at 3 mg/kg, id. Type of experiment: functional. Particulars: Canis lupus familiaris, Stomach, in the assay text read “in” for “when administered intravenously in”. In short, it runs like this:
(§1)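 Conscious gastric-fistula dogs fasted 18 h, given 3 mg/kg after a 30-min basal period. Histamine infused at 15 μg/kg per h, with gastric juice collected every 30 min for 4 h. Total acidity found by titration with 0.1 N NaOH to pH 7.0.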

Experiment [2] has as its target Potassium-transporting ATPase (Canis familiaris). Kind of experiment: In vitro inhibitory activity against H+/K+ ATPase prepared from canine fundic mucosa.
In experiment [3] the test system is Canis familiaris. Kind of experiment: Inhibitory activity when administered […] in histamine-stimulated gastric fistula dog at 3 mg/kg, id; Lethal at 10 mg/kg, id. Type of experiment: functional, organism-based. Particulars: Canis lupus familiaris, Stomach. In short, it runs like this:
as §1

Molecules are shown by their SMILES. Some results are limits rather than exact numbers.

What is called inhibition in vivo is the share of the control response that was lost under treatment. A word on the IC50: it is the midpoint of a concentration-inhibition curve. A low value points to greater potency.

In turn, `CCc1cccc(C[S+]([O-])c2nc3ccccc3[nH]2)c1N` (stereo not given) gave an inhibition in vivo at 3 mg/kg in the experiment with Canis familiaris [1] of 21%. In addition, in experiment [2], the IC50 came to 3.9 µM.
For `COc1ccc2[nH]c([S+]([O-])Cc3cc(C)ccc3N)nc2c1` (stereo not given), in that order: 80% and 4.2 µM.
Taken in the same sequence, the figures for `Nc1ccc(C(F)(F)F)cc1C[S+]([O-])c1nc2ccccc2[nH]1` (stereo not given) were 16% and greater than 100 µM.
Regarding `Cc1ccc2nc([S+]([O-])Cc3ccc(C)c(C)c3N)[nH]c2c1` (stereo not given), in experiment [2], half-maximal inhibition (IC50) required 0.7 µM.
As for `COc1ccc2[nH]c([S+]([O-])Cc3ncc(C)c(OC)c3C)nc2c1` (stereo not given) [OMEPRAZOLE], in the experiment on Canis familiaris [1], testing at 3 mg/kg gave an inhibition in vivo of 97%.
In experiment [2], `CCOc1ccc2[nH]c([S+]([O-])Cc3cc(C)ccc3N)nc2c1` (stereo not given) had an IC50 of 5.3 µM.
Still for that read-out and setting: as for `Cc1cc(N)c(C[S+]([O-])c2nc3ccccc3[nH]2)c(C)c1C` (stereo not given), the figure is 10 µM.
In the experiment with Canis familiaris [1], `COc1ccc2[nH]c([S+]([O-])Cc3cccc(C)c3N)nc2c1` (stereo not given) registered an inhibition in vivo at 3 mg/kg of 72%. In experiment [2], this molecule registered an IC50 of 5.4 µM.
In experiment [2], `CCOc1ccc2[nH]c([S+]([O-])Cc3ccccc3N)nc2c1` (stereo not given) returned a 50% inhibitory concentration (IC50) of 24 µM.
With `COC(=O)c1cccc(C[S+]([O-])c2nc3ccccc3[nH]2)c1N` (stereo not given), the inhibition in vivo at 3 mg/kg in the experiment with Canis familiaris [1] came out at 28%. In experiment [2], the IC50 is greater than 100 µM.
In the case of `CN(C)c1ccccc1C[S+]([O-])c1nc2ccccc2[nH]1` (stereo not given), in the experiment with Canis familiaris [1], the inhibition in vivo at 3 mg/kg came out at 14%. In addition, in experiment [2], the IC50 turned out to be 0.7 µM.
Taken in the same sequence, the figures for `Cc1cc2nc([S+]([O-])Cc3ccccc3N)[nH]c2cc1C` (stereo not given) were 44% and 13.5 µM.
As for `CCOC(=O)c1ccc(N)c(C[S+]([O-])c2nc3ccc(OC)cc3[nH]2)c1` (stereo not given), in experiment [2], the IC50 is greater than 100 µM.
In experiment [2], `Nc1ccc(F)cc1C[S+]([O-])c1nc2ccccc2[nH]1` (stereo not given) came in with an IC50 of 25 µM.
Take `COc1c(C)cc(N)c(C[S+]([O-])c2nc3ccccc3[nH]2)c1C` (stereo not given): the inhibition in vivo at 3 mg/kg with Canis familiaris [1] was 53%. Further, inhibition in experiment [2] was half-maximal at 0.2 µM (IC50).
Take `COc1cccc(C[S+]([O-])c2nc3cc(C(F)(F)F)ccc3[nH]2)c1N` (stereo not given): in experiment [2], 8.5 µM corresponded to half-maximal inhibition (IC50).
In turn, `COc1cccc(C[S+]([O-])c2nc3ccccc3[nH]2)c1N` (stereo not given) displayed an inhibition in vivo at 3 mg/kg in the experiment on Canis familiaris [1] of 68%. This molecule also showed an IC50 in experiment [2] of 9.3 µM.
`[O-][S+](Cc1ccccn1)c1nc2ccccc2[nH]1` (stereo not given) [TIMOPRAZOLE] showed an inhibition in vivo at 3 mg/kg in the experiment with Canis familiaris [1] of 68%.
As to `CC(=O)Nc1ccccc1C[S+]([O-])c1nc2ccccc2[nH]1` (stereo not given), the inhibition in vivo at 3 mg/kg in the experiment on Canis familiaris [1] came to 37%. Besides, in experiment [2], the IC50 is greater than 100 µM.
Consider `Cc1cccc(N)c1C[S+]([O-])c1nc2ccccc2[nH]1` (stereo not given), for which the inhibition in vivo at 3 mg/kg in the experiment with Canis familiaris [1] is 44%. Besides, the IC50 in experiment [2] was found to be 0.7 µM.
The molecule `Cc1ccc(C)c(C[S+]([O-])c2nc3ccccc3[nH]2)c1N` (stereo not given) had an IC50 in experiment [2] of 0.8 µM.
As to `CNc1ccccc1C[S+]([O-])c1nc2ccccc2[nH]1` (stereo not given), 3 mg/kg produced 21% inhibition in vivo in the experiment on Canis familiaris [1]. In addition, it took 0.6 µM to reach half-maximal inhibition in experiment [2] (IC50).
In the experiment with Canis familiaris [1], `CCCCc1ccc(N)c(C[S+]([O-])c2nc3ccccc3[nH]2)c1` (stereo not given) displayed an inhibition in vivo at 3 mg/kg of 19%. Besides, half-maximal inhibition in experiment [2] (IC50) required 2.6 µM.
For `Nc1cc(Cl)ccc1C[S+]([O-])c1nc2ccccc2[nH]1` (stereo not given), in that order: 13% and 24 µM.
On to `Cc1cc(C)c(N)c(C[S+]([O-])c2nc3ccccc3[nH]2)c1` (stereo not given), for which the inhibition result with Canis familiaris [3] is “Lethal at 10mg/kg,id”. This molecule also returned an IC50 in experiment [2] of 0.8 µM.
Regarding `COc1ccc(N)c(C[S+]([O-])c2nc3ccccc3[nH]2)c1` (stereo not given), in experiment [2], half-maximal inhibition (IC50) was put at 1.6 µM.
Regarding `Cc1cccc2[nH]c([S+]([O-])Cc3ccccc3N)nc12` (stereo not given), the inhibition in vivo at 3 mg/kg in the experiment with Canis familiaris [1] was found to be 60%. The same molecule registered an IC50 in experiment [2] of 7.4 µM.
Regarding `Cc1ccc2[nH]c([S+]([O-])Cc3ccccc3N)nc2c1` (stereo not given), the IC50 in experiment [2] turned out to be 7.9 µM.
In the experiment with Canis familiaris [1], `Nc1ccccc1C[S+]([O-])c1nc2cc(C(F)(F)F)ccc2[nH]1` (stereo not given) returned an inhibition in vivo at 3 mg/kg of 37%. The molecule further showed an IC50 in experiment [2] of 4.4 µM.
The molecule `CCc1ccc(N)c(C[S+]([O-])c2nc3ccccc3[nH]2)c1` (stereo not given) displayed an inhibition in vivo at 3 mg/kg in the experiment with Canis familiaris [1] of 62%. In experiment [2], this molecule returned an IC50 of 2 µM.
Taken in the same sequence, the figures for `Cc1ccc(N)c(C[S+]([O-])c2nc3ccccc3[nH]2)c1` (stereo not given) were 67% and 2.1 µM.
For `Nc1ccc(Cl)cc1C[S+]([O-])c1nc2ccccc2[nH]1` (stereo not given), in that order: 24% and greater than 100 µM.
In the case of `COc1cc2nc([S+]([O-])Cc3ccccc3N)[nH]c2cc1OC` (stereo not given), half-maximal inhibition in experiment [2] (IC50) was put at 120 µM.
Still for that read-out and setting: as for `Cc1ccc(C)c(C[S+]([O-])c2nc3cc(C(F)(F)F)ccc3[nH]2)c1N` (stereo not given), the figure is 1.5 µM.
Regarding `Cc1cccc(C[S+]([O-])c2nc3ccccc3[nH]2)c1N` (stereo not given), 3 mg/kg produced 44% inhibition in vivo in the experiment on Canis familiaris [1]. The molecule also returned an IC50 in experiment [2] of 3.2 µM.
In the case of `CCOC(=O)c1ccc(N)c(C[S+]([O-])c2nc3ccccc3[nH]2)c1` (stereo not given), 3 mg/kg produced 7% inhibition in vivo with Canis familiaris [1]. In addition, the 50% inhibitory concentration (IC50) in experiment [2] is greater than 100 µM.
`Nc1ccccc1C[S+]([O-])c1nc2cc(Cl)ccc2[nH]1` (stereo not given): in experiment [2], the IC50 stood at 12 µM.
The molecule `COc1ccc2[nH]c([S+]([O-])Cc3c(N)cc(C)c(OC)c3C)nc2c1` (stereo not given) had an inhibition in vivo at 3 mg/kg with Canis familiaris [1] of 31%. In experiment [2], this molecule showed an IC50 of 2.1 µM.
`COc1ccc2[nH]c([S+]([O-])Cc3ccccc3N)nc2c1` (stereo not given) came in with an inhibition in vivo at 3 mg/kg with Canis familiaris [1] of 78%. The same molecule showed an IC50 in experiment [2] of 11 µM.
Regarding `Cc1c(Cl)ccc(C[S+]([O-])c2nc3ccccc3[nH]2)c1N` (stereo not given), the IC50 in experiment [2] came to 6.4 µM.
`Cc1cc(Cl)cc(C[S+]([O-])c2nc3ccccc3[nH]2)c1N` (stereo not given) gave an IC50 in experiment [2] of 60 µM.
On the same count and under the same terms, as for `COc1cc(Cl)c(C)c(C[S+]([O-])c2nc3ccccc3[nH]2)c1N` (stereo not given), the figure is 2.7 µM.
`Nc1ccccc1C[S+]([O-])c1nc2ccccc2[nH]1` (stereo not given) displayed an inhibition in vivo at 3 mg/kg in the experiment on Canis familiaris [1] of 53%. This molecule also displayed an IC50 in experiment [2] of 4.3 µM.
Taken in the same sequence, the figures for `Cc1ccc(C[S+]([O-])c2nc3ccccc3[nH]2)c(N)c1C` (stereo not given) were 79% and 0.6 µM.

The record behind these values is ChEMBL document CHEMBL1124135, “Substituted 2-[(2-benzimidazolylsulfinyl)methyl]anilines as potential inhibitors of H+/K+ ATPase” (J Med Chem, 1988).
